Each block holds one compound with its values, some of them ahead of it. The source made the active and inactive calls. The calls are words filed in the database; no cut-off is given here.
Assays:
[1] = biological target: T1, Maternal embryonic leucine zipper kinase (Homo sapiens, UniProt Q14680); assay: Inhibition of MELK (unknown origin)
Target sequence in this assay (Q14680 whole entry): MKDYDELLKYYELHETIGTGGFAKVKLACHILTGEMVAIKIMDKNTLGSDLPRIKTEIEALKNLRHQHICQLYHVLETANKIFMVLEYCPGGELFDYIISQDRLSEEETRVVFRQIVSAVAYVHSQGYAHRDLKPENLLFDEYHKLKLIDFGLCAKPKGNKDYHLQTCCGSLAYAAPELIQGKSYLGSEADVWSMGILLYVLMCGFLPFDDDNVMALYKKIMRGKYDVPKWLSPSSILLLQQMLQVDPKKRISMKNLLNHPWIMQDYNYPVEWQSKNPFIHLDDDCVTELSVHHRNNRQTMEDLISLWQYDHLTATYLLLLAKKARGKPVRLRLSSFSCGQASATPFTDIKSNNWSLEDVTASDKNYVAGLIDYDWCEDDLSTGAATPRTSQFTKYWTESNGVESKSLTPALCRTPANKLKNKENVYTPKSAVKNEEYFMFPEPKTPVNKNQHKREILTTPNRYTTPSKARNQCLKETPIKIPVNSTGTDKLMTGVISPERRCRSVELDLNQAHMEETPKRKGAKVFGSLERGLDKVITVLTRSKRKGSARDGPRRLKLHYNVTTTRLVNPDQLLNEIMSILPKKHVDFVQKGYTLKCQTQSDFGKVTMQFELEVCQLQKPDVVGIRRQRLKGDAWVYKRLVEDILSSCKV

[2] = biological target: Tyrosine-protein kinase Blk (Homo sapiens, UniProt P51451); assay: Inhibition of BLK (unknown origin)
[3] = biological target: Signal transducer and activator of transcription 3 (Homo sapiens) (UniProt P40763); assay: Inhibition of STAT3 at Tyr705 in human MDA-MB-231 cells at 5 uM after 8 hrs by Western blot method; assay type: cell-based
Signal transducer and activator of transcription 3 (Homo sapiens), sequence (P40763 whole entry): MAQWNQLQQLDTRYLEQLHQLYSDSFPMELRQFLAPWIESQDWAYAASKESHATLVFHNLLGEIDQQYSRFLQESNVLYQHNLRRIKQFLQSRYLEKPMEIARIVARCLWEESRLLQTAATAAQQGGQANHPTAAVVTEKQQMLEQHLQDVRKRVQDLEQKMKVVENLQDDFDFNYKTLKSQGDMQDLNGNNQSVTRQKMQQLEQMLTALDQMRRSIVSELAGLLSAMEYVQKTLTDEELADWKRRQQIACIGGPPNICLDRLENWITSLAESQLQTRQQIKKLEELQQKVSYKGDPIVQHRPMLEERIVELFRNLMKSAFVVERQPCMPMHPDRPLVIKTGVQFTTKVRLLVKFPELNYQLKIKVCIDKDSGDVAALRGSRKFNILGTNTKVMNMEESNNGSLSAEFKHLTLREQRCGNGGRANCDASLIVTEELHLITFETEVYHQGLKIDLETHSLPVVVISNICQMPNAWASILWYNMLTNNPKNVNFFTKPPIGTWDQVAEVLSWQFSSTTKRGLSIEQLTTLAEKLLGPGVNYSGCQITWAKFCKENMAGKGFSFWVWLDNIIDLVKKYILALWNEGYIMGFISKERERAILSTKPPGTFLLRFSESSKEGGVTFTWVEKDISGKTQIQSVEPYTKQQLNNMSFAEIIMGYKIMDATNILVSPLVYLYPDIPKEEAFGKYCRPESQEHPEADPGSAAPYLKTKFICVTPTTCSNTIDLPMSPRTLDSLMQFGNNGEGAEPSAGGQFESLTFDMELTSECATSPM

[4] = biological target: T1, Maternal embryonic leucine zipper kinase; assay: Inhibition of MELK (unknown origin) at 20 uM relative to control
Target sequence in this assay (Q14680 whole entry, looked up): as the sequence (Q14680 whole entry) above

[5] = biological target: Cytoplasmic tyrosine-protein kinase BMX (Homo sapiens, UniProt P51813); assay: Inhibition of BMX/ETK (unknown origin)
[6] = biological target: T1, Maternal embryonic leucine zipper kinase; assay: Inhibition of MELK in human MDA-MB-468 cells assessed as decrease in p53 phosphorylation at Ser15 residue at 5 uM by Western blot method; assay type: cell-based; conditions: TDE = time-dependent effect
Summary of the method: (§1)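 Cells were treated at 5 µM over 48 h. Total lysates were made in RIPA with protease/phosphatase inhibitors, 30 µg protein was run on 10% SDS-PAGE and moved to nitrocellulose. Primary antibodies were applied overnight at 4 °C, then IRDye 800 anti-mouse or Alexa Fluor 680 anti-rabbit secondaries for 1 h at RT, with infrared imaging. Actin served as loading control. Band changes are given as percent of control, mean ± SD, n = 2.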
Target sequence in this assay (Q14680 whole entry, looked up): as the sequence (Q14680 whole entry) above

[7] = biological target: T1, Maternal embryonic leucine zipper kinase; assay: Inhibition of MELK in human MDA-MB-231 cells assessed as upregulation of p53-dependent p21WAF1/CIP1 expression at 5 uM by Western blot method; assay type: cell-based; conditions: TDE = time-dependent effect; summary of the method: as §1
Target sequence in this assay (Q14680 whole entry, looked up): as the sequence (Q14680 whole entry) above

[8] = biological target: Signal transducer and activator of transcription 3 (Homo sapiens) (UniProt P40763); assay: Inhibition of STAT3 phosphorylation in human MDA-MB-468 cells assessed as down regulation of Bcl-XL level at 5 uM up to 48 hrs by Western blot method; assay type: cell-based; summary of the method: as §1
[9] = biological target: Signal transducer and activator of transcription 3 (Homo sapiens) (UniProt P40763); assay: Inhibition of STAT3 phosphorylation in human MDA-MB-231 cells assessed as downregulation of Bcl-XL level at 5 uM up to 48 hrs by Western blot method; assay type: cell-based; summary of the method: as §1
[10] = biological target: Tyrosine-protein kinase Lyn (Homo sapiens, UniProt P07948); assay: Inhibition of LYN B (unknown origin)
[11] = biological target: Tyrosine-protein kinase JAK2 (Homo sapiens) (UniProt O60674); assay: Inhibition of JAK2 (unknown origin) at 20 uM
[12] = biological target: Signal transducer and activator of transcription 3 (Homo sapiens) (UniProt P40763); assay: Inhibition of STAT3 in human MDA-MB-231 cells assessed as decrease in autophagic flux by measuring accumulation of LC3B-2 level at 5 uM after 4 hrs in presence of bafilomycin A by Western blot method; assay type: cell-based
Summary of the method: (§2)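 Cells were exposed for 4 h to 5 µM compound, DMSO vehicle, or 1% O2 as hypoxic autophagy control. Bafilomycin A1 (100 nM) was added 4 h before harvest. Lysis was in NP40 buffer with protease/phosphatase inhibitors, then 16,300g spin for 15 min at 4 °C, SDS-PAGE and PVDF transfer. Blots were probed overnight at 4 °C with anti-LC3B (1:3000), then HRP secondary (1:10,000) for 2 h, with ECL detection of LC3B-I and LC3B-II.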

[13] = biological target: Megakaryocyte-associated tyrosine-protein kinase (Homo sapiens, UniProt P42679); assay: Inhibition of CTK/MATK (unknown origin)
Megakaryocyte-associated tyrosine-protein kinase, sequence (P42679 whole entry): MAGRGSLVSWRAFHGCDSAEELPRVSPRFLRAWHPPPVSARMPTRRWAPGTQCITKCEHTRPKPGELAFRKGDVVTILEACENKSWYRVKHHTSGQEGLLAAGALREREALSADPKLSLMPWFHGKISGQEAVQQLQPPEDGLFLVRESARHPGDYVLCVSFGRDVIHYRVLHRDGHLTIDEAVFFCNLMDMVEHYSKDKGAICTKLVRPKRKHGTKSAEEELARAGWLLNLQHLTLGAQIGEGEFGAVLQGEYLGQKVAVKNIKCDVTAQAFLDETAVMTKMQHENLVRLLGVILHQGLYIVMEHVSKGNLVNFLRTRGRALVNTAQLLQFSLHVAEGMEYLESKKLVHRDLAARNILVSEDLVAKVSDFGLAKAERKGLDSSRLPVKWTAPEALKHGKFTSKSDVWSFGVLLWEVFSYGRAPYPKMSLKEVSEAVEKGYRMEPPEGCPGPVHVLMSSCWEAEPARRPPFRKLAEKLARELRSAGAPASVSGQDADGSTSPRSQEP

[14] = biological target: Receptor tyrosine-protein kinase erbB-4 (Homo sapiens, UniProt Q15303); assay: Inhibition of ERBB4/HER4 (unknown origin)
[15] = biological target: Signal transducer and activator of transcription 3 (Homo sapiens) (UniProt P40763); assay: Inhibition of STAT3 phosphorylation at Tyr705 in human MDA-MB-468 cells at 5 uM measured at 4 hrs by Western blot method; assay type: cell-based
Insulin receptor = Insulin receptor (Homo sapiens, UniProt P06213); assay: Inhibition of IR (unknown origin)
[16] = biological target: Tyrosine-protein kinase JAK3 (Homo sapiens) (UniProt P52333); assay: Inhibition of JAK3 (unknown origin) at 20 uM
Tyrosine-protein kinase JAK3 (Homo sapiens), sequence (P52333 whole entry): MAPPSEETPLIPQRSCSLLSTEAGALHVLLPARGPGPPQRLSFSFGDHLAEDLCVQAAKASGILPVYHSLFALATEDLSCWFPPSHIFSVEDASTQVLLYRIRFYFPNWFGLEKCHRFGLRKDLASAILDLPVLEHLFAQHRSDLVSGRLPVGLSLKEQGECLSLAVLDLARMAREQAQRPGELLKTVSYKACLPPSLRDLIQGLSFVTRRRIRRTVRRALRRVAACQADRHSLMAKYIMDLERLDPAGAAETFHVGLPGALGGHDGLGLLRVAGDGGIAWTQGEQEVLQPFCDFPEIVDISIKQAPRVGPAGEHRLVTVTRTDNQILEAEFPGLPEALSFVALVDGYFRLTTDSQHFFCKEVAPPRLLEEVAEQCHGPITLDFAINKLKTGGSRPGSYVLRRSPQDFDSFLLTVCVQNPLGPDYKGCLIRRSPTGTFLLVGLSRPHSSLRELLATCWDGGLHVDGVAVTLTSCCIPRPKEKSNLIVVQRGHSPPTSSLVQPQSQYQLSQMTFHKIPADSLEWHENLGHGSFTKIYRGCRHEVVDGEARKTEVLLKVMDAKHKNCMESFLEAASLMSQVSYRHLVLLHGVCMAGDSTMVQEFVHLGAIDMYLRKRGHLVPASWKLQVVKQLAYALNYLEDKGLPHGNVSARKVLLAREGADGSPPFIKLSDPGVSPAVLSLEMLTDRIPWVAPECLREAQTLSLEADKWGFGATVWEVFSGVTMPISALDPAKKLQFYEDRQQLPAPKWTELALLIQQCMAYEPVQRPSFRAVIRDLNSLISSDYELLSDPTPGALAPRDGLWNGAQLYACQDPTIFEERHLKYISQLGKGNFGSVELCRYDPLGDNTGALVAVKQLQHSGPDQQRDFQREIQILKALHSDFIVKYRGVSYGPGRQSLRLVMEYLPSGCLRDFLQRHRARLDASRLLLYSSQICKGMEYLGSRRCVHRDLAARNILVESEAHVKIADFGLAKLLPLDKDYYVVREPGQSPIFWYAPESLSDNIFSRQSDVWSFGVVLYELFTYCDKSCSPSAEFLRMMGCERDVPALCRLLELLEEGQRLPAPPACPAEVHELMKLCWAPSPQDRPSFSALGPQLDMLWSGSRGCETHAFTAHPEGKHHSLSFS

[17] = biological target: Fibroblast growth factor receptor 1 (Homo sapiens, UniProt P11362); assay: Inhibition of FGFR1 (unknown origin)
[18] = biological target: Calcium/calmodulin-dependent protein kinase type 1 (Homo sapiens, UniProt Q14012); assay: Inhibition of CaMK1alpha (unknown origin)
[19] = biological target: Tyrosine-protein kinase JAK1 (Homo sapiens) (UniProt P23458); assay: Inhibition of JAK1 (unknown origin) at 20 uM
[20] = biological target: T1, Maternal embryonic leucine zipper kinase; assay: Inhibition of MELK in human MDA-MB-231 cells assessed as decrease in cyclin A2 level at 5 uM measured over 48 hrs by Western blot method; assay type: cell-based; summary of the method: as §1
Target sequence in this assay (Q14680 whole entry, looked up): as the sequence (Q14680 whole entry) above

[21] = biological target: T1, Maternal embryonic leucine zipper kinase; assay: Inhibition of MELK in human MDA-MB-468 cells assessed as decrease in cyclin A2 level at 5 uM measured over 48 hrs by Western blot method; assay type: cell-based; summary of the method: as §1
Target sequence in this assay (Q14680 whole entry, looked up): as the sequence (Q14680 whole entry) above

[22] = biological target: Tyrosine-protein kinase Fer (Homo sapiens, UniProt P16591); assay: Inhibition of FER (unknown origin)
[23] = biological target: Signal transducer and activator of transcription 3 (Homo sapiens) (UniProt P40763); assay: Inhibition of STAT3 phosphorylation in human MDA-MB-468 cells assessed as down regulation of survivin level at 5 uM up to 48 hrs by Western blot method; assay type: cell-based; summary of the method: as §1
MDA-MB-468 = assay: Effect on p53 levels in human MDA-MB-468 cells at 5 uM up to 48 hrs by Western blot method; assay type: functional, cell-based; summary of the method: as §1
[24] = biological target: Tyrosine-protein kinase CSK (Homo sapiens, UniProt P41240); assay: Inhibition of CSK (unknown origin)
[25] = biological target: RAC-alpha serine/threonine-protein kinase (Homo sapiens) (UniProt P31749); assay: Inhibition of Akt phosphorylation in human MDA-MB-468 cells by Western blot method; assay type: cell-based
RAC-alpha serine/threonine-protein kinase (Homo sapiens), sequence (P31749 whole entry): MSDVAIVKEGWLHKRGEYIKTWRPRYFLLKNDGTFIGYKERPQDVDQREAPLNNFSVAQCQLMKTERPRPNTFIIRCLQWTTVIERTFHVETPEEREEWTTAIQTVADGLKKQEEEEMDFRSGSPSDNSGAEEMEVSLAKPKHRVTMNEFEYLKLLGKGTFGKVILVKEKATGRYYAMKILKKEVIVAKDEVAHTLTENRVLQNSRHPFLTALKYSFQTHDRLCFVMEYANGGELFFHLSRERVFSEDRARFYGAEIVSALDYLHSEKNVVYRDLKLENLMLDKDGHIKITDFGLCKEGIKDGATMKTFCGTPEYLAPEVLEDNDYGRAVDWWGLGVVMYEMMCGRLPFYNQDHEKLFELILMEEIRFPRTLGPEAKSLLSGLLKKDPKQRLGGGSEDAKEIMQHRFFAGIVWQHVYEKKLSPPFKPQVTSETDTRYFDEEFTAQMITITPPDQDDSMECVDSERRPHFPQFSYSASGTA

[26] = biological target: Signal transducer and activator of transcription 3 (Homo sapiens) (UniProt P40763); assay: Inhibition of STAT3 phosphorylation in human MDA-MB-231 cells assessed as downregulation of survivin level at 5 uM up to 48 hrs by Western blot method; assay type: cell-based; summary of the method: as §1
[27] = biological target: Signal transducer and activator of transcription 3 (Homo sapiens) (UniProt P40763); assay: Inhibition of STAT3 at Tyr705 in human MDA-MB-468 cells at 5 uM after 8 hrs by Western blot method; assay type: cell-based
[28] = biological target: Tyrosine-protein kinase BTK (Homo sapiens, UniProt Q06187); assay: Inhibition of BTK (unknown origin)
Tyrosine-protein kinase BTK, sequence (Q06187 whole entry): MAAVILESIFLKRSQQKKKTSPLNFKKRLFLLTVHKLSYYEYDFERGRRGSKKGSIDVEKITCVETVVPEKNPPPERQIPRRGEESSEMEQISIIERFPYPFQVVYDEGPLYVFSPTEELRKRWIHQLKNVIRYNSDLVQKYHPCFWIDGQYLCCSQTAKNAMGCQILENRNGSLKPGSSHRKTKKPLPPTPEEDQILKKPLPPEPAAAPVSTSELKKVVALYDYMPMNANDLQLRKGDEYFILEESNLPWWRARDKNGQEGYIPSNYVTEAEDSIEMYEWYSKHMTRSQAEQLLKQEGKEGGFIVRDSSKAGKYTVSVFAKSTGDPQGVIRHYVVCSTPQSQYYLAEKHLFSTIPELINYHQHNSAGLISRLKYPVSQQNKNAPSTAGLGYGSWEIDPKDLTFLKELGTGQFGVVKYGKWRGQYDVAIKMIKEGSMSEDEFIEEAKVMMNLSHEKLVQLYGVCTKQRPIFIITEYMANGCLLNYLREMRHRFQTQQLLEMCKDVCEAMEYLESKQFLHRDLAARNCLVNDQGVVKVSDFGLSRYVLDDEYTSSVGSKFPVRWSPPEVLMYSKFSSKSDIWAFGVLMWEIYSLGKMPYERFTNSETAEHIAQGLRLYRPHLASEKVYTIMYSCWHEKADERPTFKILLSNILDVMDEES

MDA-MB-231 [29] = assay: Cytotoxicity against human MDA-MB-231 cells assessed as inhibition of anchorage-independent colony formation on soft agar after 10 days by crystal violet staining based assay; assay type: functional, cell-based; conditions: MDA-MB-231, 240 h
Summary of the method: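 Base layer 0.5% agar, top layer 0.3% agar containing the cells, both in DMEM with 10% FBS. Feeding medium held compound at the indicated concentrations or 1% DMSO and was changed twice weekly for 10 d at 37 °C, 5% CO2. Colonies were stained with 0.005% crystal violet and counted under a dissecting microscope. Values are mean ± SE of six fields from two independent samples.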

[30] = biological target: Signal transducer and activator of transcription 3 (Homo sapiens) (UniProt P40763); assay: Inhibition of STAT3 phosphorylation at Tyr705 in human MDA-MB-231 cells at 5 uM measured at 4 hrs by Western blot method; assay type: cell-based
[31] = biological target: Signal transducer and activator of transcription 3 (Homo sapiens) (UniProt P40763); assay: Inhibition of STAT3 in human MDA-MB-468 cells assessed as decrease in autophagic flux by measuring accumulation of LC3B-2 level at 5 uM after 4 hrs in presence of bafilomycin A by Western blot method; assay type: cell-based; summary of the method: as §2
[32] = biological target: Calcium/calmodulin-dependent protein kinase type II subunit gamma (Homo sapiens, UniProt Q13555); assay: Inhibition of CaMK2gamma (unknown origin)
[33] = biological target: T1, Maternal embryonic leucine zipper kinase; assay: Inhibition of MELK in human MDA-MB-468 cells assessed as upregulation of p53-dependent p21WAF1/CIP1 expression at 5 uM by Western blot method; assay type: cell-based; conditions: TDE = time-dependent effect; summary of the method: as §1
Target sequence in this assay (Q14680 whole entry, looked up): as the sequence (Q14680 whole entry) above

MDA-MB-231 [34] = assay: Cytotoxicity against human MDA-MB-231 cells assessed as cell growth inhibition after 3 days by MTT assay; assay type: functional, cell-based; conditions: MDA-MB-231, 72 h
Summary of the method: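 MDA-MB-231 cells (10^4/well) in DMEM with 10% FBS at 37 °C, 5% CO2 were plated overnight, then exposed to compounds at the indicated concentrations or 1% DMSO control for 3 d. MTT (5 mg/mL stock) was added for 2 h. Absorbance was read at 570 nm with a 630 nm reference. Values are mean ± SD, n = 3.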

Angiopoietin-1 receptor = Angiopoietin-1 receptor (Homo sapiens, UniProt Q02763); assay: Inhibition of TIE2/TEK (unknown origin)
[35] = biological target: Calcium/calmodulin-dependent protein kinase type II subunit delta (Homo sapiens, UniProt Q13557); assay: Inhibition of CaMK2delta (unknown origin)
[36] = biological target: Signal transducer and activator of transcription 3 (Homo sapiens) (UniProt P40763); assay: Inhibition of [gamma32P]-ATP labelled DNA binding to STAT3 dimer (unknown origin) at 5 uM after 4 hrs by electrophoretic mobility shift assay
Summary of the method: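 STAT3 consensus oligonucleotide was 5'-labeled with [γ-32P]ATP using polynucleotide kinase. Nuclear protein (2 µg) was incubated with probe for 30 min on ice in 10 mM Tris, 50 mM KCl, 1 mM DTT, 50 µM EDTA, 50 ng/µL poly(dI-dC), pH 7.5. Samples were run on a 4% native polyacrylamide gel in Tris-glycine-EDTA, then the gel was dried and autoradiographed.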

Tyrosine-protein kinase Blk, sequence (P51451 whole entry): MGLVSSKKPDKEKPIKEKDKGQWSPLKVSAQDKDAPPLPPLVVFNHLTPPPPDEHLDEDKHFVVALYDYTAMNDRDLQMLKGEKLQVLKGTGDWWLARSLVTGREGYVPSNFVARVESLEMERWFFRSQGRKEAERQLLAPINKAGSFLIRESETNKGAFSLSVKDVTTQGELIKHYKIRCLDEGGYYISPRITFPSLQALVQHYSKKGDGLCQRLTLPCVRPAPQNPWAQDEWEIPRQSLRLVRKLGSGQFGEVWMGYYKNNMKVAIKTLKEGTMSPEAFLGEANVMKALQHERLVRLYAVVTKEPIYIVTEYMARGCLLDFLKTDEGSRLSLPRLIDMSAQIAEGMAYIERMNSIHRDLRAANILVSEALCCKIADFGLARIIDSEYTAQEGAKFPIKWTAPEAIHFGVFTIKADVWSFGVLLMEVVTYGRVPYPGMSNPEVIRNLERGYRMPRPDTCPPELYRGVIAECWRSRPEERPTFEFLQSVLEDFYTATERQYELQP

Structure (SMILES): CCN(CC)CCCCNc1nc(/C=C/c2c(Cl)cc(Cl)cc2Cl)nc2ccc(N)cc12
IC50 [1]: 2.1 µM

Structure (SMILES): C(=C\c1nc(N2CCCC2)c2ccccc2n1)/c1ccccc1
IC50 (MDA-MB-231 [34]): < 10 µM

Structure (SMILES): CCN(CC)CCNc1nc(/C=C/c2ccc(Cl)cc2)nc2cc3ccccc3cc12
IC50 (MDA-MB-231 [34]): < 10 µM

Structure (SMILES): CC1CCN(c2nc(/C=C/c3ccccc3)nc3ccccc23)CC1
IC50 (MDA-MB-231 [34]): > 10 µM

More lines, main results first:

IC50 [1]: 3.5 µM
Structure (SMILES): Nc1ccc2nc(/C=C/c3ccc(C(F)(F)F)cc3)nc(NCCCN3CCOCC3)c2c1

IC50 [2]: 8.8 µM
inhibition [3]: inactive
inhibition [4]: > 98%
IC50 [5]: 1.9 µM
inhibition [6]: Tde
inhibition [7]: Tde
inhibition [8]: Active
inhibition [9]: Active
IC50 [10]: 10.5 µM
inhibition [11]: inactive
inhibition [12]: Active
IC50 [13]: 14.7 µM
IC50 [14]: 23.9 µM
inhibition [15]: Active
IC50 (Insulin receptor): > 100 µM
IC50 [1]: 1.4 µM
inhibition [16]: inactive
IC50 [17]: 9 µM
IC50 [18]: 6.9 µM
inhibition [19]: inactive
inhibition [20]: Active
inhibition [21]: Active
IC50 [22]: 42.7 µM
IC50 [24]: > 100 µM
inhibition [25]: inactive
inhibition [27]: inactive
IC50 [28]: 6.7 µM
inhibition [30]: Active
inhibition [31]: Active
IC50 [32]: 9.2 µM
inhibition [33]: Tde
IC50 (Angiopoietin-1 receptor): 1.8 µM
IC50 [35]: 9.1 µM
Structure (SMILES): CCN(CC)CCCC(C)Nc1nc(/C=C/c2c(Cl)cc(Cl)cc2Cl)nc2ccc(N)cc12 (stereo not drawn)
inhibition [23]: Active
Activity (MDA-MB-468): inactive
inhibition [26]: Active
IC50 (MDA-MB-231 [29]): 3 to 7 µM
IC50 (MDA-MB-231 [34]): 2 µM

inhibition [36]: Active
inhibition [3]: inactive
inhibition [6]: Tde
inhibition [7]: Tde
inhibition [8]: Active
inhibition [9]: Active
inhibition [15]: Active
inhibition [20]: Active
inhibition [21]: Active
inhibition [25]: inactive
inhibition [27]: inactive
inhibition [30]: Active
inhibition [33]: Tde
Structure (SMILES): CCN(CC)CCCC(C)Nc1nc(/C=C/c2ccccc2)nc2cc(Cl)ccc12 (stereo not drawn)
inhibition [23]: Active
inhibition [26]: Active

Reference: ChEMBL document CHEMBL4033661, “Small molecules inhibit STAT3 activation, autophagy, and cancer cell anchorage-independent growth” (Bioorg Med Chem, 2017)
